Calls of active or inactive are those of the source. The rule behind the calls is not given here.
Experiments:
[1] = target: T1, 5-hydroxytryptamine receptor 4 (Homo sapiens, UniProt Q13639); assay: Agonist activity at human 5HT4 isoform E receptor expressed in rat C6 cells assessed as cAMP accumulation at 10 nM by radio-immunoassay relative to 5HT; type: functional, cell-based
How it was run: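 C6 glial cells stably transfected with h5-HT4(e)R, grown to confluence, serum-free 4 h, then preincubated 15 min in serum-free medium with 5 mM theophylline and 10 µM pargyline. […] Stopped with ice-cold perchloric acid; cAMP by radioimmunoassay; response normalized to 5-HT maximum.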

[2] = target: T1, 5-hydroxytryptamine receptor 4; assay: Displacement of [3H]GR-113808 from human 5HT4 isoform E receptor expressed in rat C6 cells at 10 nM by liquid scintillation counting; type: cell-based
[3] = target: T1, 5-hydroxytryptamine receptor 4; assay: Displacement of [3H]GR-113808 from human 5HT4 isoform E receptor expressed in rat C6 cells by liquid scintillation counting; type: cell-based
[4] = target: T1, 5-hydroxytryptamine receptor 4; assay: Agonist activity at human 5HT4 isoform E receptor expressed in rat C6 cells assessed as cAMP accumulation by radio-immunoassay relative to 5HT; type: functional, cell-based
How it was run: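 C6 glial cells stably transfected with h5-HT4(e)R, grown to confluence, serum-free 4 h, then preincubated 15 min in serum-free medium with 5 mM theophylline and 10 µM pargyline.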

[5] = Inhibition of amyloid beta (25-35) polymerization assessed as inhibition of fibril formation by UV-visible measurement
How it was run: (§1)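 Aβ25-35 (100 µM final) with agonist (10 µM final, added in MeOH) in 10 mM phosphate buffer pH 7.2, prepared at 4 °C. UV-visible spectra 190–600 nm at 15 °C read after 6 h; agonist-alone spectra subtracted, Aβ-alone control run in parallel. At least three independent measurements. IC50 obtained by least-squares sigmoidal fit, for agonists at least as active as curcumin.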

[6] = Inhibition of amyloid beta (25-35) polymerization assessed as inhibition of fibril formation at 10 uM by UV-visible measurement; how it was run: as §1
Mus musculus [7] = assay: Increase in sAPPalpha levels in C57BL/6J mouse brain cortex at 5 mg/kg, sc after 90 mins by Western blot; type: functional, organism-based; design: dose 5 mg/kg
How it was run: (§2)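 Male C57BL/6j mice, 8 weeks, 23–27 g, 7–9 per group, single subcutaneous dose 5 mg/kg in 0.9% NaCl (saline controls 5 mL/kg). Killed 90 min later. Hippocampus and cortex sonicated in Tris/NaCl with protease inhibitors, spun 100000g 45 min. sAPPα immunoblot, normalized to β-actin densitometry, expressed as % of saline controls. One-way ANOVA with PLSD.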

Mus musculus [8] = assay: Increase in sAPPalpha levels in C57BL/6J mouse brain hippocampus at 5 mg/kg, sc after 90 mins by Western blot; type: functional, organism-based; design: dose 5 mg/kg; how it was run: as §2

T1 sequence (Q13639 whole entry, canonical isoform): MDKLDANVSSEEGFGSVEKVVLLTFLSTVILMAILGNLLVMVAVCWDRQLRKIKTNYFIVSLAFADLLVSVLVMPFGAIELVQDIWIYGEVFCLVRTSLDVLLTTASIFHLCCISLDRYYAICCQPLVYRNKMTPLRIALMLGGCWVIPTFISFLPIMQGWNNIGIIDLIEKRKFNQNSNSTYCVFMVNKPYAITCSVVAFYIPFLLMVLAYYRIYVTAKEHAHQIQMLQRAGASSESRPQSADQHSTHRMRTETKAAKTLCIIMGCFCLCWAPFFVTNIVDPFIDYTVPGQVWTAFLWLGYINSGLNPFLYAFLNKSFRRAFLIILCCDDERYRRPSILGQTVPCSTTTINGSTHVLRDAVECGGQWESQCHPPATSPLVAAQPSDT

Row | SMILES | Emax [1] | Activity [2] | also measured
1 | COc1cc(N)c(Cl)cc1C(=O)OCCN1CCC(NC(=O)CSc2ccccc2)CC1 | < 10% | 20% | –
2 | COc1cc(N)c(Cl)cc1C(=O)OCCN1CCC(CNC(=O)CCC2CCCCC2)CC1 | > 50% | 10% | –
3 | COc1cc(N)c(Cl)cc1C(=O)OCCN1CCC(NC(=O)c2ccccc2F)CC1 | 10% | 10% | –
4 | COc1cc(N)c(Cl)cc1C(=O)OCCN1CCC(NC(=O)CC(C)C)CC1 | 10% | < 10% | –
5 | COc1cc(N)c(Cl)cc1C(=O)OCCN1CCCCC1 | 45% | 40% | –
6 | CCCC(=O)NC1CCN(CCOC(=O)c2cc(Cl)c(N)cc2OC)CC1 | – | 0% | –
7 | COc1cc(N)c(Cl)cc1C(=O)OCCN1CCC(NC(=O)CC2CCCCC2)CC1 | – | < 10% | –
8 | COc1cc(N)c(Cl)cc1C(=O)OCCN1CCC(NC(=O)Cc2ccc(Br)cc2)CC1 | 10% | 10% | –
9 | COc1cc(N)c(Cl)cc1C(=O)OCCN1CCC(CNC(=O)CCCNS(=O)(=O)c2ccc(C)cc2)CC1 | > 70% | > 50% | Ki [3]: 2 nM; EC50 [4]: 68 nM
10 | COc1cc(N)c(Cl)cc1C(=O)OCCN1CCC(CNC(=O)CC2CCCCC2)CC1 | < -10% | 20% | –
11 | COc1cc(N)c(Cl)cc1C(=O)OCCN1CCC(NC(=O)CCc2ccccc2)CC1 | < 10% | 20% | –
12 | COc1cc(N)c(Cl)cc1C(=O)OCCN1CCC(NC(=O)CCCNS(=O)(=O)c2ccc(C)cc2)CC1 | 10% | 10% | –
13 | COc1cc(N)c(Cl)cc1C(=O)OCCN1CCC(NC(=O)CCCNCCCc2ccccc2)CC1 | 50% | – | Ki [3]: 12 nM
14 | COc1cc(N)c(Cl)cc1C(=O)OCCN1CCC(NC(=O)CCCNCCCc2ccc(CCCNCCCC(=O)NC3CCN(CCOC(=O)c4cc(Cl)c(N)cc4OC)CC3)cc2)CC1 | > 50% | 10% | IC50 [5]: 9000 nM; inhibition [6]: 49%; Ki [3]: 14 nM; Activity (Mus musculus [7]): Active; Activity (Mus musculus [8]): Active; EC50 [4]: 9 nM
15 | COc1cc(N)c(Cl)cc1C(=O)OCCN1CCC(NC(=O)c2ccc(C)nc2O)CC1 | – | < 10% | –
16 | COc1cc(N)c(Cl)cc1C(=O)OCCN1CCC(CNC(=O)CCCNS(=O)(=O)c2ccc(-c3ccccc3)cc2)CC1 | < 10% | 10% | –
17 | COc1cc(N)c(Cl)cc1C(=O)OCCN1CCC(NC(=O)c2ccc([N+](=O)[O-])o2)CC1 | – | < 10% | –
18 | COc1cc(/C=C/C(=O)CC(=O)/C=C/c2ccc(O)c(OC)c2)ccc1O [CURCUMIN] | – | – | IC50 [5]: 10000 nM; inhibition [6]: 45%
19 | COc1cc(N)c(Cl)cc1C(=O)OCCN1CCC(NC(=O)CCCc2ccccc2)CC1 | 20% | 20% | –
20 | COc1cc(N)c(Cl)cc1C(=O)OCCN1CCC(NC(=O)CCC2CCCCC2)CC1 | – | 0% | –
21 | COc1ccc(OC)c(/C=C/C(=O)NCC2CCN(CCOC(=O)c3cc(Cl)c(N)cc3OC)CC2)c1 | – | 20% | –
22 | COc1cc(N)c(Cl)cc1C(=O)OCCN1CCC(NC(=O)Cc2ccc([N+](=O)[O-])cc2)CC1 | 20% | 20% | –
23 | COc1cc(N)c(Cl)cc1C(=O)OCCN1CCC(NC(=O)CCCCc2ccccc2)CC1 | – | < 10% | –
24 | COc1cc(N)c(Cl)cc1C(=O)OCCN1CCC(NC(=O)Cc2ccccc2Cl)CC1 | > 50% | 10% | Ki [3]: 5 nM; EC50 [4]: 18 nM

More lines, main results first:

Row | Emax [1] | Activity [2] | SMILES | also measured
25 | 10% | 10% | COc1cc(N)c(Cl)cc1C(=O)OCCN1CCC(CNC(=O)CCCCc2ccccc2)CC1 | –
26 | 0% | 10% | COc1cc(N)c(Cl)cc1C(=O)OCCN1CCC(CNC(=O)c2ccsc2)CC1 | –
27 | > 50% | 40% | COc1cc(N)c(Cl)cc1C(=O)OCCN1CCC(CNC(=O)Cc2ccc([N+](=O)[O-])cc2)CC1 | –
28 | 20% | 20% | COc1cc(N)c(Cl)cc1C(=O)OCCN1CCC(CNC(=O)CCc2ccccc2)CC1 | –
29 | 0% | 40% | COc1cc(N)c(Cl)cc1C(=O)OCCN1CCC(CNC(=O)Cc2ccc(Br)cc2)CC1 | –
30 | 10% | 10% | COc1cc(N)c(Cl)cc1C(=O)OCCN1CCC(CNC(=O)c2ccc(C)nc2O)CC1 | –
31 | 0% | 20% | COc1cc(N)c(Cl)cc1C(=O)OCCN1CCC(CNC(=O)c2ccccc2F)CC1 | –
32 | < 10% | 20% | COc1cc(N)c(Cl)cc1C(=O)OCCN1CCC(CNC(=O)c2cccs2)CC1 | –
33 | < 10% | 20% | CCCC(=O)NCC1CCN(CCOC(=O)c2cc(Cl)c(N)cc2OC)CC1 | –
34 | 0% | 20% | COc1cc(N)c(Cl)cc1C(=O)OCCN1CCC(CNC(=O)CCCc2ccccc2)CC1 | –
35 | 20% | 10% | COc1cc(N)c(Cl)cc1C(=O)OCCN1CCC(NC(=O)c2ccsc2)CC1 | –
36 | 20% | > 50% | COc1cc(N)c(Cl)cc1C(=O)OCCN1CCC(CNC(=O)Cc2ccccc2Cl)CC1 | –
37 | < 10% | 20% | COc1cc(N)c(Cl)cc1C(=O)OCCN1CCC(NC(=O)c2cccs2)CC1 | –
38 | < 10% | 30% | COc1cc(N)c(Cl)cc1C(=O)OCCN1CCC(CNC(=O)CSc2ccccc2)CC1 | –
39 | 10% | 10% | COc1cc(N)c(Cl)cc1C(=O)OCCN1CCC(CNC(=O)CC(C)(C)C)CC1 | –
40 | 30% | 30% | COc1cc(N)c(Cl)cc1C(=O)OCCN1CCC(CNC(=O)CCc2cccs2)CC1 | –
41 | 10% | 10% | COc1cc(N)c(Cl)cc1C(=O)OCCN1CCC(NC(=O)CCc2cccs2)CC1 | –
42 | 10% | 20% | COc1cc(N)c(Cl)cc1C(=O)OCCN1CCC(CNC(=O)C(C)C)CC1 | –
43 | 40% | 20% | COc1cc(N)c(Cl)cc1C(=O)OCCN1CCC(CNC(=O)CC(C)C)CC1 | –
44 | 10% | 40% | COc1ccc(OC)c(CC(=O)NCC2CCN(CCOC(=O)c3cc(Cl)c(N)cc3OC)CC2)c1 | –

From ChEMBL document CHEMBL1153823, “Design, synthesis, and biological evaluation of new 5-HT4 receptor agonists: application as amyloid cascade modulators and potential therapeutic utility in Alzheimer's disease” (J Med Chem, 2009)
